In ChEMBL document CHEMBL4270510, “Indolyl-isoxazolidines attenuate LPS-stimulated pro-inflammatory cytokines and increase survival in a mouse model of sepsis: Identification of potent lead” (Eur J Med Chem, 2018):
Calls of active or inactive are those of the source. The rule behind the calls is not given here.

Assays:
[1] = system: THP-1; assay: Antiinflammatory activity against PMA-treated human THP1 cells assessed as inhibition of LPS-induced IL-6 production at 5 uM after 24 hrs by ELISA relative to total protein level (reference value: 6.06 +/- 0.55); assay type: functional
[2] = system: THP-1; assay: Inhibition of LPS-induced TNFalpha production in PMA-treated human THP1 cells at 5 uM after 24 hrs by ELISA relative to total protein level (reference value: 6.04 +/- 0.54); assay type: cell-based; conditions: thp-1, 24 h
[3] = system: THP-1; assay: Antiinflammatory activity against PMA-treated human THP1 cells assessed as inhibition of LPS-induced IL-6 production at 5 uM after 24 hrs by ELISA relative to control; assay type: functional
[4] = system: THP-1; assay: Cytotoxicity against human THP1 cells assessed as decrease in cell growth after 24 hrs by MTT assay; assay type: cell-based; conditions: THP-1, 24 h
Summary of the method: (§1)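 THP-1 cells in 96-well plates treated with a range of compound concentrations for 24 or 48 h. MTT (2.5 mg/mL) added for 4 h at 37 °C, formazan dissolved in DMSO, absorbance read at 540 nm. Growth taken as treated versus untreated absorbance.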

[5] = system: THP-1; assay: Cytotoxicity against human THP1 cells assessed as decrease in cell growth after 48 hrs by MTT assay; assay type: cell-based; conditions: THP-1, 48 h; summary of the method: as §1
[6] = system: Mus musculus; assay: Antiinflammatory activity against Swiss albino mouse assessed as inhibition of LPS-induced TNFalpha production in serum at 10 mg/kg, ip by ELISA relative to control; assay type: functional
Summary of the method: (§2)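 Swiss albino mice given compound at 5, 10 or 20 mg/kg, then challenged with LPS 1 mg/kg; vehicle and LPS-alone groups included. Cardiac-puncture blood taken with heparin and spun to plasma, stored -20°C. TNF-α and IL-6 measured by ELISA in pg/mL. Dose-response done in triplicate, fitted by quadratic/cubic regression to derive IC50 in mg/kg.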

[7] = system: Mus musculus; assay: Antiinflammatory activity against Swiss albino mouse assessed as inhibition of LPS-induced TNFalpha production in serum at 20 mg/kg, ip by ELISA relative to control; assay type: functional; summary of the method: as §2
[8] = system: Mus musculus; assay: Antiinflammatory activity against Swiss albino mouse assessed as inhibition of LPS-induced IL-6 production in serum at 10 mg/kg, ip by ELISA relative to control; assay type: functional; summary of the method: as §2
[9] = system: Mus musculus; assay: Antiinflammatory activity against Swiss albino mouse assessed as inhibition of LPS-induced IL-6 production in serum at 20 mg/kg, ip by ELISA relative to control; assay type: functional; summary of the method: as §2
[10] = system: Mus musculus; assay: Antiinflammatory activity against Swiss albino mouse assessed as inhibition of LPS-induced TNFalpha production in serum administered ip by ELISA; assay type: functional, organism-based; summary of the method: as §2
[11] = system: Mus musculus; assay: Antiinflammatory activity against Swiss albino mouse assessed as inhibition of LPS-induced IL-6 production in serum administered ip by ELISA; assay type: functional, organism-based; summary of the method: as §2
[12] = system: Mus musculus; assay: (§3) Antinociceptive activity in Swiss albino mouse assessed as inhibition of acetic acid-induced writhing by measuring reduction in number of abnormal muscle constrictions at 12.5 mg/kg, ip treated 30 mins prior to test followed by acetic acid challenge measured for 30 mins post acetic acid challenge relative to control; assay type: functional
Summary of the method: (§4)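 Mice dosed i.p. with vehicle (0.1% carboxymethyl cellulose), test compound 12.5 mg/kg or indomethacin 10 mg/kg, 30 min before acetic acid (0.6% v/v, 10 ml/kg, i.p.). Writhes counted per mouse over 30 min after acetic acid. Mean ± SEM; ANOVA with Tukey test.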

[13] = system: Mus musculus; assay: Antiinflammatory activity in carrageenan-induced Swiss albino mouse assessed as inhibition of paw edema at 12.5 mg/kg, ip administered 0.5 hrs prior to carrageenan challenge measured at 6 hrs post challenge; assay type: functional
Summary of the method: (§5)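 Mice given vehicle (0.1% CMC), indomethacin 10 mg/kg p.o., or test compound 30 min before injection of 50 μL 1% w/v carrageenan into right hind paw. Paw edema measured by vernier caliper at 5, 15, 30 min and 1, 2, 3, 4, 6 h. Mean ± SEM.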

[14] = system: Mus musculus; assay: Antiinflammatory activity in carrageenan-induced Swiss albino mouse assessed as inhibition of paw edema at 12.5 mg/kg, ip administered 0.5 hrs prior to carrageenan challenge measured at 1 to 6 hrs post challenge; assay type: functional, organism-based; summary of the method: as §5
[15] = system: Mus musculus; assay: Analgesic activity in Swiss albino mouse assessed as inhibition of acetic acid induced writhing at 12.5 mg/kg, ip pretreated with misoprostol for 30 mins followed by acetic acid challenge and measured after 30 mins; assay type: functional, organism-based
[16] = system: Mus musculus; assay: Analgesic activity in Swiss albino mouse assessed as inhibition of acetic acid induced writhing at 12.5 mg/kg, ip pretreated with opioid receptor antagonist naloxone for 30 mins followed by acetic acid challenge and measured after 30 mins; assay type: functional, organism-based
[17] = species: Homo sapiens; assay: Inhibition of NF-KappaB pathway in human THP1 cell lysates assessed as decrease in LPS-induced iNOS expression level after 24 hrs by Western blot analysis
Summary of the method: (§6)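 PMA-differentiated THP-1 cells co-treated with LPS and a range of compound concentrations for 24 h, lysed in RIPA buffer. COX-2 and iNOS expression assessed by western blot, with β-actin as internal control.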

[18] = system: THP-1; assay: Antiinflammatory activity against human THP1 cells assessed as inhibition of LPS-induced COX-2 expression level after 24 hrs by Western blot analysis; assay type: functional, cell-based; summary of the method: as §6
[19] = system: Mus musculus; assay: Acute toxicity in Swiss albino mouse assessed as effect on gross behavioral abnormality at 50 to 2000 mg/kg, ip administered continuously for first 4 hrs and periodically for 24 hrs measured after 14 days; assay type: organism-based; conditions: in vivo
Summary of the method: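 Swiss albino mice, 3 per group: vehicle control, or 50, 300 or 2000 mg kg⁻¹ given after 4 h fasting under OECD acute toxicity guideline; watched continuously for first 4 h then periodically to 24 h for gross behavioural abnormality.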

[20] = system: Mus musculus; assay: Acute toxicity in Swiss albino mouse assessed as effect on myocardium at 2000 mg/kg, ip administered continuously for first 4 hrs and periodically for 24 hrs measured after 14 days by hematoxylin and eosin staining based assay; assay type: organism-based; conditions: in vivo
Summary of the method: (§7)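 OECD acute toxicity design, Swiss albino mice fasted 4 h, 3 per group, vehicle vs 2000 mg kg⁻¹; after 14 days one animal each from control and top-dose groups sacrificed; heart, liver and kidney sections H and E stained and compared with control.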

[21] = system: Mus musculus; assay: Acute toxicity in Swiss albino mouse assessed as effect on liver at 2000 mg/kg, ip administered continuously for first 4 hrs and periodically for 24 hrs measured after 14 days by hematoxylin and eosin staining based assay; assay type: organism-based; conditions: in vivo, 336 h; summary of the method: as §7
[22] = system: Mus musculus; assay: Acute toxicity in Swiss albino mouse assessed as effect on kidney at 2000 mg/kg, ip administered continuously for first 4 hrs and periodically for 24 hrs measured after 14 days by hematoxylin and eosin staining based assay; assay type: organism-based; conditions: in vivo; summary of the method: as §7
[23] = system: Mus musculus; assay: Antiseptic activity in Swiss albino mouse model of LPS-induced sepsis assessed as increase in mouse survival rate at 12.5 mg/kg, iv measured for 10 days at 1 day interval
[24] = system: Mus musculus; assay: as §3, with “10” for “12.5”; assay type: functional; summary of the method: as §4
[25] = system: Mus musculus; assay: Antiinflammatory activity in carrageenan-induced Swiss albino mouse assessed as inhibition of paw edema at 10 mg/kg, po administered 0.5 hrs prior to carrageenan challenge measured 6 hrs post challenge; assay type: functional; summary of the method: as §5

SMILES | fold change (FC) [1] | fold change (FC) [2] | fold change (FC) [3] | also measured
CCOC(=O)[C@H]1CON(c2ccccc2)[C@H]1c1c[nH]c2ccccc12 (racemic) | 1.15 | 4.37 | 4 - 5 | –
CCN1C(=O)[C@H]2[C@H](ON(c3ccccc3)[C@@H]2c2c[nH]c3ccccc23)C1=O (racemic) | 3.09 | 2.42 | – | –
c1ccc(N2O[C@H](c3ccncc3)C[C@@H]2c2c[nH]c3ccccc23)cc1 (racemic) | 2.77 | 3.92 | 4 - 5 | –
CCCCOC(=O)[C@@H]1C[C@H](c2c[nH]c3ccccc23)N(c2ccccc2)O1 (racemic) | 2.06 | 3.98 | – | –
CCCCOC(=O)[C@H]1CON(c2ccccc2)[C@H]1c1c[nH]c2ccccc12 (racemic) | 3.03 | 2.59 | – | –
CCOC(=O)[C@@H]1C[C@H](c2c[nH]c3ccccc23)N(c2ccccc2)O1 (racemic) | 3.2 | 7.77 | – | –
C[C@@]1(c2ccccc2)C[C@H](c2c[nH]c3ccccc23)N(c2ccccc2)O1 (racemic) | 1.13 | 2.74 | 4 - 5 | IC50 [4]: > 100 µM; IC50 [5]: 74 µM
COC(=O)[C@H]1CON(c2ccccc2)[C@H]1c1c[nH]c2ccccc12 (racemic) | 1.67 | 3 | 4 - 5 | –
Cc1ccc([C@@H]2C[C@H](c3c[nH]c4ccccc34)N(c3ccccc3)O2)cc1 (racemic) | 1.12 | 4.58 | 4 - 5 | –
O=C1[C@H]2[C@H](ON(c3ccccc3)[C@@H]2c2c[nH]c3ccccc23)C(=O)N1c1ccccc1 (racemic) | 1.43 | 2.21 | 4 - 5 | IC50 [4]: > 100 µM; IC50 [5]: 78 µM; inhibition in vivo at 10 mg/kg [6]: 52.9%; inhibition in vivo at 20 mg/kg [7]: 62.1%; inhibition in vivo at 10 mg/kg [8]: 60.5%; inhibition in vivo at 20 mg/kg [9]: 65.5%; IC50 [10]: 8.7 mg/kg; IC50 [11]: 7.4 mg/kg
COC(=O)[C@@H]1C[C@H](c2c[nH]c3ccccc23)N(c2ccccc2)O1 (racemic) | 4.08 | 7.27 | – | –
CCOC(=O)[C@@H]1[C@@H](C)ON(c2ccccc2)[C@H]1c1c[nH]c2ccccc12 (racemic) | 3.01 | 3.98 | – | –
O=C1NC(=O)[C@H]2ON(c3ccccc3)[C@H](c3c[nH]c4ccccc34)[C@@H]12 (racemic) | 1.65 | 4.28 | 4 - 5 | –
O=C1[C@H]2[C@H](ON(c3ccccc3)[C@@H]2c2c[nH]c3ccccc23)C(=O)N1Cc1ccccc1 (racemic) | 1.34 | 2.37 | 4 - 5 | IC50 [4]: > 100 µM; IC50 [5]: 87 µM; inhibition in vivo at 10 mg/kg [6]: 53.8%; inhibition in vivo at 20 mg/kg [7]: 86.1%; inhibition in vivo at 10 mg/kg [8]: 73.7%; inhibition in vivo at 20 mg/kg [9]: 89.9%; IC50 [10]: 9.4 mg/kg; IC50 [11]: 3.5 mg/kg; inhibition in vivo at 12.5 mg/kg [12]: 80.7%; inhibition in vivo at 12.5 mg/kg [13]: 36.9%; inhibition [14]: Active; inhibition [15]: inactive; inhibition [16]: Active; inhibition [17]: Dose-dependent effect; inhibition [18]: Dose-dependent effect; Activity [19]: Non-Toxic; Activity [20]: Non-Toxic; Activity [21]: Non-Toxic; Activity [22]: Non-Toxic; Activity [23]: Active
c1ccc([C@@H]2C[C@H](c3c[nH]c4ccccc34)N(c3ccccc3)O2)cc1 (racemic) | 5.4 | 14.93 | – | –
COc1ccc2c(c1)c(CC(=O)O)c(C)n2C(=O)c1ccc(Cl)cc1 [INDOMETHACIN] | – | – | – | inhibition in vivo at 10 mg/kg [24]: 58.1%; inhibition in vivo at 10 mg/kg [25]: 34.5%
